In the EternaBench riboswitch data:

Tested on: MS2 coat protein
Assay: apparent Kd, MS2 coat protein; higher = weaker binding; RNA-MaP array; FMN 200 µM where present
Summary of the method: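 Stalled E. coli RNA polymerase transcribed each design on Illumina sequencing-chip clusters. The clusters were titrated with SNAP-549-labelled MS2 coat protein, starting at 0.7 or 1.5 nM and doubling up to 3 µM, first without ligand and then with constant ligand, in 100 mM Tris-HCl pH 7.5, 80 mM KCl, 4 mM MgCl2, BSA, DTT, yeast tRNA and Tween-20. Green signal was normalised to red-channel RNA signal and to the control-cluster median Fmax. The apparent Kd is the median of filtered binding-curve fits made for each cluster.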

[1] = designed as: OFF switch for flavin mononucleotide, no ligand
[2] = ligand present: flavin mononucleotide, designed as: OFF switch for flavin mononucleotide
[3] = designed as: ON switch for flavin mononucleotide, no ligand
[4] = ligand present: flavin mononucleotide, designed as: ON switch for flavin mononucleotide

Sequence	apparent Kd [1] [nM]	apparent Kd [2] [nM]	apparent Kd [3] [nM]	apparent Kd [4] [nM]
AUUUUUUAUGUAGGAUAUGCUUGUGGUAAGAUAGCAGAAGGACAUGAGGAUCACCCAUGUUAAUGAUAGAGAUUUUAGGUUGGU	42.6	69.2	–	–
GACUGAUUGUAGAAGGUACUUGAAAAUAUUUAAUAACUCAUGUGACAUGAGGAUCACCCAUGUAGUAAGGAUAUACAUAUCACA	–	–	198	91
ACUUCCCAGGAGAAGGGACAAGGCGGAGCCCGUACAUGAGGAUCACCCAUGUCAGGAUAUCCAUGCCGGAAGCUAACCCAGUUA	6.42	10.1	–	–
UCAUACGGUGAGGAUAUCUCCACUAAAGUGUGUAGAGAAGGCGCUACAUGAGGAUCACCCAUGUUUAUGGGCAG	376	117	–	–
CCUCUAACCUAGGAUAUAGGUAGACCUAGUCGCCUAGAAGGAGGUACAUGAGGAUCACCCAUGUAUAUUGGGCU	277	127	–	–
GGUCCACAUGAGGAUCACCCAUGUUAGGAUAUCUCGCCCGAGUCGUUAUGGGCCGGGCAGAGAAGGAAUGUGAA	21.7	20.2	–	–
AAGGAUAGAGGAUAUACAUAGAUACAGAUUCAUGUGGUCCUACAUGAGGAUCACCCAUGUAGAAGGCUAUCCUA	240	56.8	–	–
AUCAGCUCGUCAGGAUAUACGUCGUGGUAAGAUCACAUGAGGAUCACCCAUGUAGAAGGGACGAGCUGAUAAGCACGAAAGUGC	745	47.1	–	–
GUGGUCAGACAUGAGGAUCACCCAUGUGGAAUAAAUAAGGAGAAGGAUAUUGAAUAUAGGAUAUACAAGAAGGUCUGGUUGGUG	–	–	84.9	87
GAAGGCUGGUAGAAGGAUCCUCACAUGAGGAUCACCCAUGUAACAGCGGAUAGGAUAUACCGUCUUUCAUGUUGGUCUCCCUAA	–	–	461	46.5
GCUGACGAUGUAGGAUAUCAGUAUAAUAAAUACUGAGAAGGACAUGAGGAUCACCCAUGUAAAACUCCGUCAGCGAGGAAACUC	16.6	19.4	–	–
UUAAUUCGAAACAUGAGGAUCACCCAUGUGUUGUGGUUAAUAUAGGAUAUGUGGAUACUUUUUUGACAGAAGGAUGAUGGUACU	–	–	13.3	11.6
GGAUCGAGAGUGAGGAUAUGCUGGUCCUUGGAUCAGCAGAAGGCACAUGAGGAUCACCCAUGUGGUUCCGAUCC	28.8	244	–	–
AUAUAAUAUCAGGAUAUGACUAGCUGCGGCUAGUCAGAAGGGAUGACAUGAGGAUCACCCAUGUGAUCAUAUAU	33.2	151	–	–
CCCACAUGAGGAUAUCCAUCUGGAUCAGACUAGAUCCUGAUGGAGAAGGUACAUGAGGAUCACCCAUGUGUGGG	301	222	–	–
GGACAUCCCACAGGAUAUGCUGGACUUUGUCCAGCAGAAGGGUGAAGAACAUGAGGAUCACCCAUGUGGAUGUCCAUAUUUAAU	–	–	1440	95.4
UAGAAGUCAGGAUAUGCAUGGCGGGACUUGCGUCGUGGCGUGCAGAAGGGACAUGAGGAUCACCCAUGUAAAGC	49	43	–	–
GGCUGGUAGCUAGGAUAUGGGCGGUCACAUGAGGAUCACCCAUGUCAACAUCAAAACCAGAUUAACCAGAAGGAGCUGCGGGUU	–	–	36	37.8
ACGACGAAAGUCGAACGAUGAUCGAGAAGGACAUGAGGAUCACCCAUGUCCGCUGUAACAGCCAUGUAGGAUAUCGAUCAUCGA	3.59	3.83	–	–
UGAUCUUACAUGAGGAUCACCCAUGUAGGCCAGUAACUAACCAGAAGGCACGUAGAGUACAACAGUGAGGAUAUGGAUGACAUA	–	–	9.29	5.95
UGCUGUGUCAGAGGAUAUACUACUAUAAUCCAUUGCAAAUAGCGAUGGACAUGAGGAUCACCCAUGUAGAAGGCUGUCACAGCA	46.6	178	–	–

Sequence	apparent Kd [1] [nM]	apparent Kd [2] [nM]	apparent Kd [3] [nM]	apparent Kd [4] [nM]
AAAAAGGCAGGAUAUGCAUACACACAAAAAAAAAAACUGGGACAUGAGGAUCACCCAUGUAGAAGGGCCAAAAA	29.4	25.9	–	–
GCGGCUAAUGCAGGAUAUCGGCGCGUGUAGCGCCGAGAAGGGCACAUGAGGAUCACCCAUGUGAUCAAUCAAUGUUAAUGCCGC	8.68	45.6	–	–
GGACGUUACAUCUACAUGAGGAUCACCCAUGUCUCUUGAGAUGAGGAUAUGUAUACGAAUCGUUUAUAGAAGGCAUGAACGUCC	–	–	144	138
CUUUCGUGAGGAUAUGAAACUUCGAUCGUGAGAUCGAGGCUACAGAAGGCACAUGAGGAUCACCCAUGUUCCUC	34.6	420	–	–
CUAGUAUAUCAGGAUAUGAUUUUGUGUAGUUGGUCAGAAGGGAUGACAUGAGGAUCACCCAUGUUAAGGGAUGA	94.2	108	–	–
UACAUUACUGAGAAGGGAUAUAUAUAAUUUUAGUCAGGAUAUCGAUACAGUGCAGCAUGAGGACAUGAGGAUCACCCAUGUAUU	–	–	20.5	17
GAGCUGUGAGGAUAUAAACCUGUGGGCUCAACCUAGCGGGUUUAGAAGGCACAUGAGGAUCACCCAUGUCCCAA	26	262	–	–
AUGUUACAUGAGGAUCACCCAUGUGAGGAUAUGUGUAUCCCUAAAAAAGUGUGGGACCAUAGAAGGCAUUUGGA	59.1	64.1	–	–
CGAGACCUCACAGGAUAUGCUGGACUUUGUCCAGCAGAAGGGUGAAAACAUGAGGAUCACCCAUGUAUGGUCUCCAAAUUUAAC	–	–	175	12.9
GUGGUUCGCGAGAAGGGAGCUUAAGGACGCGGCUCAGGAUAUCGUACAUGAGGAUCACCCAUGUGCUGGCAUCUCCAGUGCGUG	118	56.1	–	–
GUUGCUUUCCGAGGAUAUUCAGGGCGUGGCUAUACAUGAGGAUCACCCAUGUGGCGGAAGCCUAGGGAGAAGGCGGGCUGCUUC	–	–	18.4	16.3
GGUUGUCAUCGUCAUCCUUUCGGUACAUGAGGAUCACCCAUGUAGGAUAUGCUGCUCUCGGUGUGGCAGAAGGGCGUGUGUGUU	24.4	39.5	–	–
UAGAAUCGAGGAUAUACAUGAGGAUCACCCAUGUGUGGCCAUACUGUGUGGUCGUCAGGUAGAAGGCGAUUAUA	72.3	22.6	–	–
AUGUCCUGAGGAUAUGGUCCAUUACACAUGAGGAUCACCCAUGUGGGUCUCGCCUGUAGGCCAGAAGGUAGGUCUU	52.8	49.5	–	–
GUCUCGUCAGGAUAUGACGCUACAUUUUUUUUUUAGAAGAGUCAGAAGGGACAUGAGGAUCACCCAUGUGAUUC	288	218	–	–
UAUUGAUAAUAUUUUAACAUGAGGAUCACCCAUGUCGCUAGACAGGAUAUAUUUUAUUUGUUUAAGUAGAAGGGUCGCAGAUUU	–	–	150	130
CCUAAGGAGGCAGGAUAUAGUGUGGUGGCCGGGCUCCCACGGCGAGCGGCACUAGAAGGGUCGCUACAUGAGGAUCACCCAUGU	–	–	25	17.3
AUAAUUUUAUAUAUCUAUUUAAUCAGAAGGCAUAACAUGAGGAUCACCCAUGUAAAUUAAUGUUAUGAGGAUAUGAUAUGGUUA	11.3	78	–	–
CGUAAGAUGCAGAAGGUGUUAGCUAGAGCUACGACAUGAGGAUCACCCAUGUACUAGAAACAGUACAAGGAUAUGCAUCUUACG	–	–	17.3	6.56
GGUCGUCACAUGAACAUGAGGAUCACCCAUGUAAAUUCUCAUGAGGAUAUGGAUCCUAAUUGGAUCCAGAAGGCAUGGACGACC	–	–	1090	333
AACUACCCGUCAGGAUAUCGCCGUAGGUCCUCGGGUCUCGCCGUCAUACAUGAGGAUCACCCAUGUGAGAAGGGACGGGUUUCA	20.9	136	–	–
